Measured values of several laboratories.
Compare with care: the assays were run in different laboratories.
Organism: Staphylococcus aureus
Observed: microbial killing

`CC1CCN(CCCN2/C(=C/c3cc[n+](C)c4ccccc34)Sc3ccccc32)CC1.[I-]` gave an MBC of 16 µg/mL (ATCC29213).
With `COc1c(C)c(OC)c(C(=O)/C=C/c2ccccc2)c(OC)c1C` the MBC was > 5000 µg/mL (broth dilution; ATCC25923).
`O=C1NC(=S)N/C1=C\c1ccc(-c2ccc(N(c3ccccc3)c3ccccc3)cc2)cc1` has an MBC of > 1000 µg/mL (broth dilution; ATCC6538).
For `CC(=O)NC[C@H]1CN(c2ccc(N3CCOCC3)c(F)c2)C(=O)O1`, the MBC was 64 µM (broth dilution; MRSA NRS119; drug-resistant strain).
With `O=C(O)CN1C(=O)/C(=C/c2ccc(-c3ccc(N(c4ccccc4)c4ccccc4)cc3)c3ccccc23)SC1=S` the MBC was > 1000 µg/mL (broth dilution; ATCC43300).
For `CCCCCCCCCCCCCC#CC(=O)O`, the MBC was 7.8 µg/mL.
With `O=[N+]([O-])c1ccc(-c2nc3cccc(O)c3[nH]2)o1` the MBC was 2 µg/mL (ATCC33591).
The MBC of `O=C(O)CN1C(=O)/C(=C/c2ccc(-c3ccc(N(c4ccccc4)c4ccccc4)cc3)cc2)NC1=S` is reported as 3.9 µg/mL (broth dilution; ATCC6538).
The MBC of `COc1c(C)c(OC)c2c(c1C)OC(c1ccccc1)CC2=O` (stereo not drawn) is reported as > 5000 µg/mL (broth dilution; ATCC25923).
With `O=C1NC(=S)N/C1=C\c1c2ccccc2c(-c2ccc(N(c3ccccc3)c3ccccc3)cc2)c2ccccc12` the MBC was > 1000 µg/mL (broth dilution; ATCC6538).
With `CCOC(=O)c1c(N)csc1-c1cn(-c2ccccc2)nc1-c1ccc(C)cc1` the MBC was 0.125 µg/mL (broth dilution).
For `CCn1cc(C(=O)O)c(=O)c2cc(F)c(N3CCNCC3)cc21`, the MBC was 2 µM (broth dilution; ATCC6538).
`COc1c(C)c(OC(=O)c2ccccc2)c(C)c(O)c1C(=O)/C=C/c1ccccc1` has an MBC of > 5000 µg/mL (broth dilution; ATCC25923).
`O=C1NC(=S)N/C1=C\c1ccc(-c2ccc(N(c3ccccc3)c3ccccc3)cc2)c2ccccc12` gave an MBC of > 1000 µg/mL (broth dilution; ATCC25923).
`CCCCCCCC(=O)Oc1c(C)c(O)c(C(=O)/C=C/c2ccccc2)c(OC)c1C` has an MBC of > 5000 µg/mL (broth dilution; ATCC25923).
For `COc1cc(NC(C)CCCNC(=S)NCCCC(C)Nc2cc(OC)cc3cccnc23)c2ncccc2c1.Cl.Cl` (stereo not drawn), the MBC was 10 to 20 µg/mL (ATCC43300 MRSA; drug-resistant strain).
`COc1c(C)c(OS(=O)(=O)c2ccc3ccccc3c2)c(C)c(O)c1C(=O)/C=C/c1ccccc1` gave an MBC of > 5000 µg/mL (broth dilution; ATCC25923).
For `O=C(O)c1cn(C2CC2)c2cc(N3CCNCC3)c(F)cc2c1=O`, the MBC was 0.5 µg/mL (broth dilution).
The MBC of `CCCCCC(=O)Oc1c(C)c(O)c(C(=O)/C=C/c2ccccc2)c(OC)c1C` is reported as > 5000 µg/mL (broth dilution; ATCC25923).
With `COc1cc(Cc2cnc(N)nc2N)cc(OC)c1OC` the MBC was 2 µg/mL (broth dilution; 48 h).
For `CCCCCCCCCC(=O)Oc1c(C)c(O)c(C(=O)/C=C/c2ccccc2)c(OC)c1C`, the MBC was > 5000 µg/mL (broth dilution; ATCC25923).
`O=C(O)CN1C(=O)/C(=C/c2c3ccccc3c(-c3ccc(N(c4ccccc4)c4ccccc4)cc3)c3ccccc23)SC1=S` has an MBC of > 1000 µg/mL (broth dilution; ATCC43300).
`COc1c(C)c(OC(C)=O)c(C)c(OC(C)=O)c1C(=O)/C=C/c1ccccc1` has an MBC of > 5000 µg/mL (broth dilution; ATCC25923).
For `O=C1NC(=S)S/C1=C\c1ccc(-c2ccc(N(c3ccccc3)c3ccccc3)cc2)c2ccccc12`, the MBC was > 1000 µg/mL (broth dilution; ATCC43300).
